These results are taken from ChEMBL document CHEMBL1133633, “Anti-Helicobacter pylori agents. 4. 2-(Substituted guanidino)-4-phenylthiazoles and some structurally rigid derivatives” (2000).

Usually MIC stands for the lowest concentration that inhibits growth of the organism. For orientation: Inhibition means the relative decrease from the control value, in per cent. Low readings indicate a weak effect, high ones a strong effect.

Experiment [1] concerns Helicobacter pylori. Kind of experiment: The lowest drug concentration that inhibited macroscopic colonial growth against Helicobacter pylori. Type of experiment: functional. A digest of the protocol: (§1)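 Agar dilution. Strains were precultured 3 days at 37 °C on Brucella agar with 3% horse serum and 2% starch, then suspended in buffered saline to McFarland No. 1. A 10²-fold dilution was spotted by multipoint replicator onto Brucella agar with 7% lysed horse blood carrying serial 2-fold drug dilutions. Plates were incubated 3 days at 37 °C under 10% CO₂. MIC is the lowest concentration preventing macroscopic colonial growth. Mean and range come from 10 strains: 8001, 8003, 8004, 8007, 8008, 8009, 8011, 9005, FP1530 and FP1532.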

The test system of experiment [2] is Helicobacter pylori. The experiment is described as follows: The lowest drug concentration that inhibited macroscopic colonial growth against Helicobacter pylori; value ranges from 0.78-6.25. The experiment is classed as functional. A digest of the protocol: as §1
For experiment [3], the system named is Helicobacter pylori. Kind of experiment: The lowest drug concentration that inhibited macroscopic colonial growth against Helicobacter pylori; Value ranges from 25-100. Type of experiment: functional. A digest of the protocol: as §1
The subject of experiment [4] is Helicobacter pylori. The experiment is described as follows: The lowest drug concentration that inhibited macroscopic colonial growth against Helicobacter pylori; value ranges from 0.2-0.78. The experiment is classed as functional. A digest of the protocol:
as §1

The test system of experiment [5] is Rattus norvegicus. Kind of experiment: Inhibition of histamine stimulated gastric acid secretion in lumen perfused stomach of anesthetized rats (1 mg/kg iv). Type of experiment: functional. A digest of the protocol: (§2)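 Male Sprague-Dawley rats (~250 g), fasted 24 h, anesthetized with urethane 1.25 g/kg ip. The opened stomach was lumen-perfused with saline, and the perfusate was titrated with 25 mM NaOH by autotitrator. Inhibition of histamine-stimulated acid output was measured after 1 mg/kg iv dosing; n = 2.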

The species entered for experiment [6] is Cavia porcellus. The experiment is described as follows: Inhibition of histamine stimulated chronotropic response in isolated guinea pig right atrium (1*10e-6 g/mL). Type of experiment: functional, Cardiac atrium. A digest of the protocol:
(§3)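 Guinea pig right atrial strip, under 0.3-0.6 g initial tension in Tyrode solution at 30 °C, gassed with 95% O₂-5% CO₂; beating rate recorded by transducer. Histamine hydrochloride (1 × 10^-6 g/mL) raised rate. Test compound (1 × 10^-6 g/mL) was added 30 min after histamine washout. Percent inhibition compares histamine-induced rate increases before and 30 min after dosing.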

Experiment [7] has as its system Helicobacter pylori. The experiment is described as follows: The lowest drug concentration that inhibited macroscopic colonial growth against Helicobacter pylori; value ranges from 6.25-25. The experiment is classed as functional. A digest of the protocol:
as §1

In experiment [8] the test system is Helicobacter pylori. Kind of experiment: The lowest drug concentration that inhibited macroscopic colonial growth against Helicobacter pylori; value ranges from 0.00625-0.05. The experiment is classed as functional. A digest of the protocol:
as §1

Experiment [9] relates to Helicobacter pylori. Kind of experiment: The lowest drug concentration that inhibited macroscopic colonial growth against Helicobacter pylori; Value ranges from 6.25-50. The experiment is classed as functional. A digest of the protocol:
as §1

Experiment [10] relates to Helicobacter pylori. Kind of experiment: The lowest drug concentration that inhibited macroscopic colonial growth against Helicobacter pylori; value ranges from 12.5-100. Type of experiment: functional. A digest of the protocol:
as §1

In experiment [11] the test system is Helicobacter pylori. Kind of experiment: The lowest drug concentration that inhibited macroscopic colonial growth against Helicobacter pylori; value ranges from 12.5-50. The experiment is classed as functional. A digest of the protocol: as §1
In experiment [12] the test system is Helicobacter pylori. The experiment is described as follows: The lowest drug concentration that inhibited macroscopic colonial growth against Helicobacter pylori; Value ranges from 0.1-0.39. The experiment is classed as functional. A digest of the protocol:
as §1

The species named for experiment [13] is Cavia porcellus. The experiment is described as follows: Inhibition of histamine stimulated chronotropic response in isolated guinea pig right atrium. Type of experiment: functional, Cardiac atrium. A digest of the protocol:
as §3

Experiment [14] deals with Helicobacter pylori. The experiment is described as follows: Determined the lowest drug concentration that inhibited macroscopic colonial growth against Helicobacter pylori. The experiment is classed as functional. A digest of the protocol: as §1
The subject of experiment [15] is Rattus norvegicus. The experiment is described as follows: Inhibition of histamine stimulated gastric acid secretion in lumen perfused stomach of anesthetized rats. The experiment is classed as functional. A digest of the protocol:
as §2

Experiment [16] relates to Helicobacter pylori. The experiment is described as follows: The lowest drug concentration that inhibited macroscopic colonial growth against Helicobacter pylori; value ranges from 0.39-1.56. The experiment is classed as functional. A digest of the protocol: as §1
Experiment [17] has as its system Helicobacter pylori. Kind of experiment: The lowest drug concentration that inhibited macroscopic colonial growth against Helicobacter pylori; value ranges from 3.13-50. Type of experiment: functional. A digest of the protocol:
as §1

Experiment [18] has as its system Neisseria gonorrhoeae. Kind of experiment: Antimicrobial activity was measured against Neisseria gonorrhoeae organism. Type of experiment: functional.
The subject of experiment [19] is Neisseria meningitidis. Kind of experiment: Antimicrobial activity was measured against Neisseria meningitidis organism. The experiment is classed as functional.
Experiment [20] has as its system Clostridioides difficile. The experiment is described as follows: Antimicrobial activity was measured against Clostridium difficile organism. Type of experiment: functional.
Experiment [21] concerns Campylobacter jejuni. The experiment is described as follows: Antimicrobial activity was measured against Campylobacter jejuni organism. The experiment is classed as functional.
For experiment [22], the system named is Helicobacter pylori. Kind of experiment: The lowest drug concentration that inhibited macroscopic colonial growth against Helicobacter pylori; value ranges from 0.2-0.39. The experiment is classed as functional. A digest of the protocol:
as §1

The test system of experiment [23] is Clostridium perfringens. Kind of experiment: Antimicrobial activity was measured against Clostridium perfringens organism. The experiment is classed as functional.
The test system of experiment [24] is Helicobacter pylori. Kind of experiment: Antimicrobial activity was measured against Helicobacter pylori organism. Value ranges from (0.2-0.39). The experiment is classed as functional. A digest of the protocol:
as §1

The subject of experiment [25] is Bacteroides fragilis. The experiment is described as follows: Antimicrobial activity was measured against Bacteroides fragilis organism. The experiment is classed as functional.

Values after ≈ are worked out from the molar mass of the structure shown.

`CC(=O)Nc1ccc2c(c1)-c1nc(N=C(N)N)sc1CS2`: the MIC in experiment [1] is more than 100 µg/mL.
The molecule `CC(=O)NCc1cccc(-c2csc(NC(=N)NCCOCc3ccccc3)n2)c1` yielded a minimal inhibitory concentration (MIC) in experiment [2] of 2.5 µg/mL (≈ 5.9 µM).
Regarding `CC(=O)NCc1ccc2c(c1)-c1nc(N=C(N)N)sc1CO2`, in [3], the minimum inhibitory concentration (MIC) amounted to 62 µg/mL (≈ 195 µM).
`COc1ccc(CC/N=C(\N)Nc2nc(-c3cccc(CNC(C)=O)c3)cs2)cc1`: the MIC in experiment [4] was 0.32 µg/mL (≈ 0.756 µM). Further, the Inhibition in [5] is 10%; in experiment [6], 34%.
In experiment [7], `CC(=O)NCc1cccc(-c2csc(NC(=N)NCCC#N)n2)c1` gave a minimal inhibitory concentration (MIC) of 19.3 µg/mL (≈ 56.4 µM).
Regarding `CC(=O)Nc1ccc2c(c1)-c1nc(N=C(N)N)sc1CCO2`, in experiment [1], the MIC was more than 100 µg/mL.
As for `CC(=O)NCc1cccc(-c2csc(NC(=N)NCc3ccccc3)n2)c1`, the minimum inhibitory concentration (MIC) in experiment [8] was 0.025 µg/mL (≈ 0.0659 µM). Also, the Inhibition is on record as 50% in [5] and 77% in experiment [6].
For the molecule `COc1ccccc1CC/N=C(\N)Nc1nc2c(s1)CCOc1ccc(CNC(C)=O)cc1-2`, the MIC in [9] worked out at 18.9 µg/mL (≈ 40.6 µM).
In the case of `CC(=O)NCc1cccc(-c2csc(N/C(N)=N/CCN(C)C)n2)c1`, the MIC in [10] is 57 µg/mL (≈ 158 µM).
Consider `CCO/N=C(\N)Nc1nc(-c2cccc(CNC(C)=O)c2)cs1`, for which it took 29 µg/mL (≈ 87 µM) to inhibit growth in experiment [11] (MIC).
For the molecule `CCCC/N=C(\N)Nc1nc(-c2cccc(CNC(C)=O)c2)cs1`, in [12], the MIC worked out at 0.22 µg/mL (≈ 0.637 µM). Moreover, the values for the Inhibition in [13] and in [5] were 84% and 74%, respectively.
With `CC(=O)NCc1cccc(-c2csc(N=C(N)N)n2)c1`, the MIC in [1] is 16.5 µg/mL (≈ 57 µM).
The same measure, in the same setting: with `CC/N=C(\N)Nc1nc(-c2cccc(CNC(C)=O)c2)cs1` the figure was 3.6 µg/mL (≈ 11.3 µM).
In the case of `CNC(=C[N+](=O)[O-])NCCSCc1ccc(CN(C)C)o1` [RANITIDINE], the MIC in experiment [14] was more than 1600 µg/mL. Also, the Inhibition in [13] is on record as 44%; in experiment [15], 72%.
`COCCC/N=C(\N)Nc1nc(-c2cccc(CNC(C)=O)c2)cs1`: the minimal inhibitory concentration (MIC) in experiment [16] was determined as 0.96 µg/mL (≈ 2.66 µM). For the same molecule, the Inhibition in [5] worked out at 87%; in [6], 54%.
Regarding `CC(=O)NCc1cccc(-c2csc(NC(=N)NCCO)n2)c1`, the lowest concentration to inhibit growth in experiment [9] (MIC) was 20 µg/mL (≈ 60 µM).
Turning to `CC(=O)NCc1cccc(-c2csc(NC(=N)NCCNC(=O)c3ccccc3)n2)c1`, in [17], the MIC is 23 µg/mL (≈ 52.7 µM).
`COCC/N=C(\N)Nc1nc(-c2cccc(CNC(C)=O)c2)cs1`: the MIC in experiment [18] was more than 100 µg/mL; in [19], more than 100 µg/mL; in experiment [20], more than 100 µg/mL; in experiment [21], more than 100 µg/mL; in [22], 0.32 µg/mL (≈ 0.921 µM); in experiment [23], more than 100 µg/mL. For the same molecule, the MIC is 0.32 µg/mL (≈ 0.921 µM) in [24] and more than 100 µg/mL in [25]. Also, the Inhibition in [5] was found to be 87%; in [6], 83%.
